# SF1 activator: activates the human nuclear receptor SF-1; 1.9% of 65,000 active; CHO-K1 Gal4-SF-1 LBD luciferase reporter; % increase over DMSO SF-1-specific signal; AID 522; activation, % at 10 µM; Q13285;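 active means activation above the mean activation of all tested compounds plus 3 SD, cut at about 50% in these data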
#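 Compound – one dose, 10 µM compound, 1% DMSO · Test system – transient Gal4-SF-1 LBD reporter, CHO-K1 · Input – 4,000 cells in each well · Read-out basis – percent activation relative to DMSO median and mock-transfected background · Replicates – single measurement per compound · Technique – steady-glow luciferase luminescence, read after 15 min reagent incubation · Timing – 20 h compound treatment, 37 °C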
# RORa activator: activates the human nuclear receptor RORA | P35398 | CHO-K1 Gal4-RORA LBD luciferase reporter, luminescence; percent increase over mock-subtracted basal signal | activation, % at 10 µM | 1.5% of 65,000 active;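 active means activation above the mean of all tested compounds plus 3 SD, cut at about 49% in these data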
# M1 ag: agonists of M1 muscarinic receptor. CHO-M1 cells, Fluo-4 calcium fluorescence, agonist mode; stronger effect = higher value. B-score at 10 µM. 3% of 64,000 active. AID 626;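 active means fluorescence rise, raw or as B-score row- and column-corrected plate score, outside the 99.7% band of its plate's samples, either direction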
# MT1-MMP txn act: activates MT1-MMP transcription. HT1080 MT1-MMP promoter luciferase reporter, luminescence, overnight; stronger effect = higher value. activation factor at 10 µM. 0.16% of 86,000 active. AID 750;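 active means activation factor of at least 2 for MT1-MMP transcription at 10 µM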
# M1 antag: antagonists of rat M1 muscarinic receptor; P08482; CHO-M1 cells, Fluo-4 calcium, ACh EC80 antagonist mode; stronger effect = lower value; B-score at 10 µM; 3.4% of 64,000 active; AID 628;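 active means calcium fluorescence response, raw or row-and-column corrected B-score, differing from the plate sample mean either way at a set confidence level, mostly lower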
# M1 agonist conf: confirmation of rat M1 muscarinic receptor agonists. shares compounds with M1 ag. CHO-M1 cells, Fluo-4 calcium fluorescence, agonist mode; actives lie on both sides. fluorescence change (max-min) at 10 µM. AID 1488. 19% of 1,700 active;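 active means fluorescence change differs from the solvent-only DMSO control mean at a set confidence level in both duplicate runs; inconclusive means differs from solvent-only control mean in just one of two runs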;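 further: an EC20 dose of acetylcholine follows compound addition during the same imaging run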
# M4 ag counter: rat M4 muscarinic agonism, M1 counter-screen; shares compounds with M1 ag; CHO M4/Gqi5 cells, Fluo-4 calcium fluorescence, agonist mode; actives lie on both sides; fluorescence change (max-min) at 10 µM; 9% of 1,700 active;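 active means fluorescence change differing from the plate's solvent-only control wells at 99.7% confidence in both duplicates, whether higher or lower; inconclusive means differs from solvent controls in only one of two duplicates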
# Target sequence (P08485 whole entry, looked up): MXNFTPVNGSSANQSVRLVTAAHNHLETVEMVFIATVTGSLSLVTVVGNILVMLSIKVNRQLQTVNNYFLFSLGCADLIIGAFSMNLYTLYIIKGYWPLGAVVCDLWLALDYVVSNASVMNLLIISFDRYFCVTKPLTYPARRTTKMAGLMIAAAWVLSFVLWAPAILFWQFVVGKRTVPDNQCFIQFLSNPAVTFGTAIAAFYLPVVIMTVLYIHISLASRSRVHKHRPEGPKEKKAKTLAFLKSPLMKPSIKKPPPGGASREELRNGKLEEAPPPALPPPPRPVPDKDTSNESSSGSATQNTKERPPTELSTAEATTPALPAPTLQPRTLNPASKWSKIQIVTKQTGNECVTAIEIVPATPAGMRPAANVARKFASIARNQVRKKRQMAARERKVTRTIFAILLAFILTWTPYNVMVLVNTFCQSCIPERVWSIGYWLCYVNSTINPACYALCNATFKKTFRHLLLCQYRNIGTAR
# Numbers stand for hits; . = inactive; ? = inconclusive; / = no result given. This is a sample that favours compounds with a hit; in the whole collection about 6.3% have one here.
SMILES,SF1 activator,RORa activator,M1 ag,MT1-MMP txn act,M1 antag,M1 agonist conf,M4 ag counter
COc1ccc(CN(Cc2cc3cccc(C)c3[nH]c2=O)C(=O)N(C)C)cc1,.,.,3.54,.,.,.,.
Cc1ccc2c(c1)[nH]c1c(N3CCN(Cc4ccccc4)CC3)ncnc12,.,.,3.91,.,-3.06,.,?
O=C(Nc1ccc(F)cc1)N1CCN(c2nc3ccccc3s2)CC1,.,.,.,.,.,/,/
Oc1ccccc1-c1cc(-c2ccccc2Cl)[nH]n1,.,.,.,.,.,/,/
CCOC(=O)C1CCCN(CCC(=O)Nc2ccc3c(c2)CCC3)C1 (configuration not stated),.,.,15.5,.,-3.62,150,.
CCCC(c1nnnn1Cc1ccccc1)N1CCN(c2ccccc2OC)CC1 (configuration not stated),.,.,7.05,.,.,.,.
Cc1ccc2[nH]c3c(N4CCN(Cc5ccccc5)CC4)ncnc3c2c1,.,.,.,.,.,/,/
c1ccc(CCCNc2ncccn2)cc1,/,/,/,.,/,/,/
CCn1nc(-c2ccccc2)c2nc3ccccc3nc21,.,.,24.4,.,.,.,.
CCN1CCN(C(c2cccs2)C(C)NC(=O)c2ccco2)CC1 (configuration not stated),.,.,.,.,.,/,/
O=C(Nc1ccc(S(=O)(=O)N2CCOCC2)cc1)c1ccc(Cl)cc1,.,.,.,.,.,/,/
COC(=O)[C@@]1(Cc2ccc(F)cc2)[C@H]2c3cc(C(=O)N(C)C)n(CCc4ccc(O)c(O)c4)c3C[C@H]2CN1C(=O)c1ccccc1,/,/,/,.,/,/,/
O=C1c2ccccc2C(=O)N1SC1CCCCC1,.,.,6.4,.,.,?,.
O=C(Cc1c(O)c2ccccc2[nH]c1=O)NC1CCCCCC1,.,.,.,.,.,/,/
CC(C)N(C(=O)CN(C#N)c1nc(N(C)C)nc(N(C)C)n1)c1ccccc1,.,.,-3.23,.,.,.,.
Fc1ccc(CSc2nnc(-c3cccs3)o2)cc1,.,.,.,.,.,/,/
CCCCCn1nc(-c2ccccc2)c2nc3ccccc3nc21,/,/,/,.,/,/,/
CCOC(=O)N1CCN(C(=O)c2ccc3c(=O)n(Cc4ccccc4)c(=S)[nH]c3c2)CC1,.,.,4.59,.,.,?,?
COC(=O)CN(C#N)c1nc(OC)nc(N(C)C)n1,.,.,.,.,.,/,/
O=C(CSc1nnc(-c2cccnc2)n1-c1ccccc1)Nc1ccc2c(c1)OCO2,.,.,.,.,.,/,/
c1csc(CCNc2ncnc3sc4c(c23)CCC4)c1,.,.,3.92,/,-1.34,.,.
CCC(=O)c1cc(F)c(N2CCN(C(=O)Cc3ccccc3)CC2)cc1C,.,.,2.67,.,-1.18,.,.
O=C(NCCCN1CCOCC1)c1cc(-c2cccs2)on1,.,.,.,.,.,/,/
COCCNC(=O)[C@H](C)/C=C/C(NC(=O)OCc1ccccc1)c1ccc(C(=O)OC)cc1 (some centres not stated),/,/,/,.,/,/,/
Cc1ccc(OCC(=O)Nc2ccc(-c3nc4ncccc4o3)cc2)c(C)c1,.,.,3.35,.,.,?,.
SMILES,SF1 activator,RORa activator,M1 ag,MT1-MMP txn act,M1 antag,M1 agonist conf,M4 ag counter
Cc1cc2n(n1)C(c1ccccc1Cl)Nc1ccccc1-2 (configuration not stated),.,.,2.51,.,.,.,.
O=C(NCC(=O)N(c1ccccc1)C(C(=O)NCC1CCCO1)c1ccccc1)c1ccco1 (configuration not stated),.,.,8.3,.,.,?,.
Cn1c(CCNC(=O)c2ccco2)nc2cc(NS(=O)(=O)c3ccccc3)ccc21,.,.,31.7,.,.,?,.
CC(C)(C)c1ccccc1OCCCCCNCCO,.,.,.,.,.,/,/
CN(C)c1ccc(C2C=C(c3ccc(Cl)cc3OC(F)F)Nc3ncnn32)cc1 (configuration not stated),.,.,18,.,.,85,.
COc1ccc(OC)c(S(=O)(=O)N2CCC(C(=O)Nc3cccc(C(F)(F)F)c3)CC2)c1,.,.,4.39,.,.,.,.
COC(=O)C1=C(N)Oc2cc(C)n(CC3CCCO3)c(=O)c2C1c1ccccc1OC (configuration not stated),.,.,.,.,.,/,/
CN1CCC2(CC1)C1CN(C)CC=C1C(C#N)=C(N)C2(C#N)C#N (configuration not stated),.,.,33.9,.,.,215,160
COc1ccc(/C=N/NC(=O)Nc2nonc2N)cc1,/,/,/,.,/,/,/
COC(=O)c1ccc(C(NC(=O)OCc2ccccc2)/C(F)=C/[C@@H](C)C(=O)NCc2cc(C)on2)cc1 (some centres not stated),/,/,/,.,/,/,/
CCn1cc(C(=O)NCCCN(C)c2ccccc2)c(=O)c2cc(S(=O)(=O)N(C)C)ccc21,.,.,.,.,.,/,/
COc1ccc(NC(=O)c2cnc3n(c2=O)CCS3)cc1OC,.,.,.,.,.,/,/
Cc1ccc(N2C(=O)[C@@H]3C(c4ccc(F)cc4)=NO[C@@H]3C2=O)cc1,.,.,6.6,.,.,?,.
CC(=O)N1CCN(c2ccccc2NC(=O)COc2cc(C)ccc2C(C)C)CC1,.,.,4.27,.,.,-26.1,.
O=C(Nc1cccc2ccccc12)N1CC=C(c2ccccc2)CC1,/,/,/,.,/,/,/
Cc1ccc(C)c(N2CCN(C(=O)CN(C)S(=O)(=O)c3ccc4c(c3)CCC(=O)N4)CC2)c1,.,.,2.27,.,.,?,.
Cc1cc(-c2ccccc2)nc(N(C)NC(=O)c2cccc(C(F)(F)F)c2)c1S(C)(=O)=O,/,/,/,.,/,/,/
O=c1[nH]nc(Cc2ccc3ccccc3n2)c2ccccc12,/,/,/,.,/,/,/
CCCCOCCCn1c(-c2ccco2)nc2nc3ccccc3nc21,.,.,4.17,.,.,?,.
CN1C(=O)c2ccccc2C(C(=O)NCC2CCCO2)C1c1c[nH]c2ccccc12 (configuration not stated),.,.,.,/,.,/,/
Nc1ccc(C(=O)Nc2nc3ccccc3s2)cc1,/,/,.,/,.,/,/
O=C(Nc1ccc(Cl)cc1)N1CCN(c2ccccc2)CC1,/,/,/,.,/,/,/
CCOC(=O)c1nc(N2CCN(C(=O)OCC)CC2)c2c3c(sc2n1)CCCC3,.,.,9.16,.,.,?,.
O=C(Nc1ccccc1C(=O)N1CCOCC1)C1CCCO1 (configuration not stated),.,.,.,.,.,/,/
Cc1ccc(C)c(OCC(O)CN2CCCCC2C)c1 (configuration not stated),.,.,.,.,.,/,/
SMILES,SF1 activator,RORa activator,M1 ag,MT1-MMP txn act,M1 antag,M1 agonist conf,M4 ag counter
CN1C=CC(=C2C(=O)c3ccccc3C2=O)C=C1,.,52.0,33.1,.,2.59,.,?
Clc1ccc(C(c2nnnn2C2CCCC2)N2CCSCC2)cc1 (configuration not stated),.,.,8.02,.,.,.,?
Cn1nc(-c2ccc(OCC(=O)Nc3cccnc3)cc2)c2ccccc2c1=O,.,.,6.19,.,.,?,.
Cc1cc(C(=O)CSc2nnnn2-c2ccc(Cl)cc2)c(C)n1CC1CCCO1 (configuration not stated),.,.,.,.,.,/,/
CCOC(=O)C1=C(C)OC(N)=C(C#N)C1c1c(C)nn(-c2ccc(C)cc2)c1Cl (configuration not stated),.,.,3.37,.,.,.,.
CN1CC=C2C(C#N)=C(N)C(C#N)(C#N)[C@H](c3cccs3)[C@H]2C1,/,/,/,.,/,/,/
